Reference: ChEMBL document CHEMBL3867440, “Hernandezine, a Bisbenzylisoquinoline Alkaloid with Selective Inhibitory Activity against Multidrug-Resistance-Linked ATP-Binding Cassette Drug Transporter ABCB1” (J Nat Prod, 2016)

Legend:
[1] = biological target: T1, ATP-dependent translocase ABCB1 (Homo sapiens, UniProt P08183); assay: Inhibition of human ABCB1-mediated efflux transfected in HEK293 cells assessed as accumulation of fluorescent dye at 1 uM by calcein-AM dye based FACS analysis; assay type: cell-based; settings: hek293, 1 µM
How it was run: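 The HEK293 cells, transfected with human ABCB1 (parental HEK293 as control), were trypsinized and resuspended in IMDM with 5% FCS. Calcein-AM was added to 3 × 10^5 cells in 4 mL, with or without test compound (single 1 μM or a concentration series) or 3 μM tariquidar. Fluorescence was read immediately by flow cytometry. Results are the mean ± SEM of at least three experiments.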

[2] = Cytotoxicity against HEK293 cells assessed as reduction in cell viability at 1 uM after 72 hrs by CCK8 assay; assay type: toxicity, cell-based; settings: human, hek293, 72 h
[3] = biological target: T1, ATP-dependent translocase ABCB1; assay: Inhibition of human ABCB1 transfected in HEK293 cells assessed as potentiation of doxorubicin-induced cytotoxicity by measuring doxorubicin resistance ratio at 50 nM after 72 hrs by CCK8 assay relative to parental HEK293 cells (reference value: 96); assay type: cell-based; settings: hek293, 72 h, 0.05 µM
[4] = biological target: T1, ATP-dependent translocase ABCB1; assay: Inhibition of human ABCB1 transfected in HEK293 cells assessed as potentiation of doxorubicin-induced cytotoxicity by measuring doxorubicin resistance ratio at 200 nM after 72 hrs by CCK8 assay relative to parental HEK293 cells (reference value: 96); assay type: cell-based; settings: hek293, 72 h, 0.2 µM
[5] = biological target: T1, ATP-dependent translocase ABCB1; assay: Inhibition of human ABCB1 transfected in HEK293 cells assessed as potentiation of doxorubicin-induced cytotoxicity by measuring doxorubicin resistance ratio at 500 nM after 72 hrs by CCK8 assay relative to parental HEK293 cells (reference value: 96); assay type: cell-based; settings: hek293, 72 h, 0.5 µM
[6] = biological target: T1, ATP-dependent translocase ABCB1; assay: Inhibition of ABCB1 in human KBV1 cells assessed as potentiation of doxorubicin-induced cytotoxicity at 1 uM after 72 hrs by MTT assay; assay type: cell-based; settings: kbv1, 72 h
How it was run: (§1)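 The cells were kept in drug-free medium for 7 days. They were seeded at 5000 cells/well, allowed to attach for 24 h at 37 °C, then exposed to graded doxorubicin with or without 50–500 nM test compound or 1 μM tariquidar for a further 72 h. Viability was read by MTT. Results are means of at least three independent experiments.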

[7] = biological target: T1, ATP-dependent translocase ABCB1; assay: Inhibition of ABCB1 in human NCI-ADR-RES cells assessed as reduction of calcein efflux at 1 uM by -based FACS analysis; assay type: cell-based
How it was run: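 Trypsinized cells were resuspended in IMDM with 5% FCS. Calcein-AM was added to 3 × 10^5 cells in 4 mL IMDM, with or without 1 μM test compound or 3 μM tariquidar. Intracellular calcein fluorescence was read immediately by flow cytometry, with the drug-sensitive parental line run in parallel.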

[8] = biological target: T1, ATP-dependent translocase ABCB1; assay: Inhibition of ABCB1 in human NCI-ADR-RES cells assessed as potentiation of doxorubicin-induced cytotoxicity at 1 uM after 72 hrs by MTT assay; assay type: cell-based; how it was run: as §1
[9] = biological target: T1, ATP-dependent translocase ABCB1; assay: Inhibition of ABCB1 in human KBV1 cells assessed as potentiation of doxorubicin-induced cytotoxicity by measuring doxorubicin resistance ratio at 50 nM after 72 hrs by MTT assay relative to parental KB-3-1 cells (reference value: 34); assay type: cell-based; settings: kbv1, 72 h, 0.05 µM
How it was run: (§2)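 Cells were kept in drug-free DMEM with 10% FCS for 7 days before assay, then plated at 5000 cells/well for 24 h. Drug at various concentrations was added with a nontoxic fixed level of modulator for 72 h, and the read-out was MTT. IC50 came from fitted curves (≥3 experiments). RR = IC50 of the resistant line / IC50 of the parental line.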

[10] = biological target: T1, ATP-dependent translocase ABCB1; assay: Inhibition of ABCB1 in human KBV1 cells assessed as potentiation of vincristine-induced cytotoxicity by measuring vincristine resistance ratio at 500 nM after 72 hrs by MTT assay relative to parental KB-3-1 cells (reference value: 356); assay type: cell-based; settings: kbv1, 72 h, 0.5 µM; how it was run: as §2
[11] = biological target: T1, ATP-dependent translocase ABCB1; assay: Inhibition of ABCB1 in human KBV1 cells assessed as potentiation of vincristine-induced cytotoxicity by measuring vincristine resistance ratio at 100 nM after 72 hrs by MTT assay relative to parental KB-3-1 cells (reference value: 356); assay type: cell-based; settings: kbv1, 72 h, 0.1 µM; how it was run: as §2
[12] = biological target: T1, ATP-dependent translocase ABCB1; assay: Inhibition of ABCB1 in human NCI-ADR-RES cells assessed as potentiation of doxorubicin-induced cytotoxicity by measuring doxorubicin resistance ratio at 200 nM after 72 hrs by MTT assay relative to parental OVCAR8 cells (reference value: 46); assay type: cell-based; settings: ovcar-8, 72 h, 0.2 µM; how it was run: as §2
[13] = biological target: T1, ATP-dependent translocase ABCB1; assay: Inhibition of ABCB1 in human NCI-ADR-RES cells assessed as potentiation of colchicine-induced cytotoxicity by measuring colchicine resistance ratio at 500 nM after 72 hrs by MTT assay relative to parental OVCAR8 cells (reference value: 59); assay type: cell-based; settings: ovcar-8, 72 h, 0.5 µM; how it was run: as §2
[14] = biological target: T1, ATP-dependent translocase ABCB1; assay: Inhibition of ABCB1 in human NCI-ADR-RES cells assessed as potentiation of vincristine-induced cytotoxicity by measuring vincristine resistance ratio at 200 nM after 72 hrs by MTT assay relative to parental OVCAR8 cells (reference value: 435); assay type: cell-based; settings: ovcar-8, 72 h, 0.2 µM; how it was run: as §2
[15] = biological target: T1, ATP-dependent translocase ABCB1; assay: Inhibition of ABCB1 in human NCI-ADR-RES cells assessed as potentiation of vincristine-induced cytotoxicity by measuring vincristine resistance ratio at 100 nM after 72 hrs by MTT assay relative to parental OVCAR8 cells (reference value: 435); assay type: cell-based; settings: ovcar-8, 72 h, 0.1 µM; how it was run: as §2
KB 3-1 [16] = assay: Induction of apoptosis in human KB-3-1 cells assessed as viable cells at 1 uM after 48 hrs by Annexin V-FITC/propidium iodide staining based FACS analysis (reference value: 88.4%); assay type: functional; settings: KB 3-1, 48 h, read-out: Activity
KB 3-1 [17] = assay: Induction of apoptosis in human KB-3-1 cells assessed as necrotic cells at 1 uM after 48 hrs by Annexin V-FITC/propidium iodide staining based FACS analysis (reference value: 0.7%); assay type: functional
KB-V1 = assay: Induction of apoptosis in human KBV1 cells assessed as necrotic cells at 1 uM after 48 hrs by Annexin V-FITC/propidium iodide staining based FACS analysis (reference value: 1%); assay type: functional
KB 3-1 [18] = assay: Potentiation of colchicine-induced apoptosis in human KB-3-1 cells assessed as late apoptotic cells at 1 uM after 48 hrs by Annexin V-FITC/propidium iodide staining based FACS analysis (reference value: 25.7%); assay type: functional
ABCB1 (P-glycoprotein) = ABCB1 (P-glycoprotein) (Homo sapiens, UniProt P08183); assay: Induction of Vanadate-sensitive ABCB1 (unknown origin) assessed as increase in ATPase activity up to 1 uM by Pgp-glo assay relative to control; settings: read-out: FC
How it was run: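 Vanadate-sensitive ABCB1 ATPase activity measured with the Pgp-Glo system as […], across 0–1 μM test compound. Points are means of at least three independent experiments.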

[19] = biological target: T1, ATP-dependent translocase ABCB1; assay: Induction of Vanadate-sensitive ABCB1 (unknown origin) assessed as ATPase activity by measuring concentration required for 50% maximal stimulation by Pgp-glo assay
How it was run: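 Vanadate-sensitive ABCB1 ATPase activity was measured with the Pgp-Glo system using […], across 0–1 μM test compound. Points are the mean of at least three independent experiments.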

[20] = biological target: T1, ATP-dependent translocase ABCB1; assay: Binding affinity to Vanadate-sensitive ABCB1 (unknown origin)

T1 sequence (P08183 whole entry): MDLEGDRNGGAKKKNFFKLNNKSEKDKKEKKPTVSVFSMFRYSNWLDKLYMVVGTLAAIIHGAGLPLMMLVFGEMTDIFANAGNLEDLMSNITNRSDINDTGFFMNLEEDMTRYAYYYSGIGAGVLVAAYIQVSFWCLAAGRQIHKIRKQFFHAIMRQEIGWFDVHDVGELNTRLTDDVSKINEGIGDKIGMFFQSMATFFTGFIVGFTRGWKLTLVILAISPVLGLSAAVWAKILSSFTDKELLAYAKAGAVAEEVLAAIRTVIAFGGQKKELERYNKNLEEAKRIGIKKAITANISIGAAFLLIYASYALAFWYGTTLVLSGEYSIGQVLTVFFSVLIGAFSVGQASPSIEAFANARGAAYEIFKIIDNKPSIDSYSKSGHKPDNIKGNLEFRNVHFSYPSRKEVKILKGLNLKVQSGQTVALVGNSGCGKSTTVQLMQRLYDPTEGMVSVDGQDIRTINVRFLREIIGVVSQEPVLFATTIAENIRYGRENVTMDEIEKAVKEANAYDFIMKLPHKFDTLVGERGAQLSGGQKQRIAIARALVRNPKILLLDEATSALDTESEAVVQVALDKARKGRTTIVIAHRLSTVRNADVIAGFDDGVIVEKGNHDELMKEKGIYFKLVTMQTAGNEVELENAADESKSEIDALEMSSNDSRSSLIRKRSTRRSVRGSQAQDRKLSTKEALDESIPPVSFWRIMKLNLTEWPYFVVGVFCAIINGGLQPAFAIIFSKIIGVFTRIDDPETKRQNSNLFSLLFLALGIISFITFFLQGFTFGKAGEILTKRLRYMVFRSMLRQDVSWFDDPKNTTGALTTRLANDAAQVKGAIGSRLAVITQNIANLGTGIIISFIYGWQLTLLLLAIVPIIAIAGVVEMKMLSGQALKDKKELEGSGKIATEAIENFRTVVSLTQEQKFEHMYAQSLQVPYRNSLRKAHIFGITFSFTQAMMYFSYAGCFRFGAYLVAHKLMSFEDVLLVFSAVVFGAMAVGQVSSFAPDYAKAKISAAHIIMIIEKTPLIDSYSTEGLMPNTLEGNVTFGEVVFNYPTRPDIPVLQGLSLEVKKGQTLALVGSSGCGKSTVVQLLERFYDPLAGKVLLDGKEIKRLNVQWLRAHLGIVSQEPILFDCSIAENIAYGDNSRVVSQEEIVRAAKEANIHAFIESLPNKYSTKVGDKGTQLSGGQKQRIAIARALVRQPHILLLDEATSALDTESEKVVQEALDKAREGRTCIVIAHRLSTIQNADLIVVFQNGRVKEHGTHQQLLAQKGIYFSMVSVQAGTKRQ
Sequence of ABCB1 (P-glycoprotein) (P08183 whole entry): as above

## COc1ccc2cc1Oc1ccc(cc1)C[C@H]1c3cc(c(OC)cc3CCN1C)Oc1c(OC)c(OC)c(OC)c3c1[C@H](C2)N(C)CC3 [HERNANDEZINE]
[1]
  inhibition (INH): Active
[2]
  Activity: Non-Toxic
[3]
  Ratio: 16
[4]
  Ratio: 8
[5]
  Ratio: 7
[6]
  inhibition (INH): Active
[7]
  inhibition (INH): Active
[8]
  inhibition (INH): Active
[9]
  Ratio: 9
[10]
  Ratio: 3
[11]
  Ratio: 169
[12]
  Ratio: 5
[13]
  Ratio: 4
[14]
  Ratio: 196
[15]
  Ratio: 433
KB 3-1 [16]
  viability at 1 µM: 88.8%
KB 3-1 [17]
  Activity: 0.2%
KB-V1
  Activity: 1%
KB 3-1 [18]
  Activity: 26.4%
ABCB1 (P-glycoprotein)
  fold induction: 7
[19]; human
  Activity: Dose-dependent effect
[19]; read-out: Activity
  EC50: 20 nM
[20]
  Ki: 20 nM
